Data set [1] can be described thus: Selectivity index, ratio of IC50 for rat L6 cells to ratio of IC50 for chloroquine/pyrimethamine-resistant erythrocytic form of Plasmodium falciparum K1. The format is toxicity, cell-based. Particulars: read-out: Selectivity Index.
The test system of data set [2] is Leishmania tarentolae. The data set is described as follows: Antiprotozoal activity against promastigote form of Leishmania tarentolae P10 assessed as parasite growth inhibition after 48 hrs by MTT assay. Type of data set: functional, organism-based. Particulars: P10, 48 h. An outline of the steps: (§1)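 Promastigotes of nonpathogenic lizard-infecting L. tarentolae strain P10, cultured in hemin-supplemented BHI medium; IC50 determined.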
Background: Formazan colour is commonly taken as a measure of viable cells.

Data set [3] is described as follows: Selectivity index, ratio of IC50 for rat L6 cells to ratio of IC50 for trypomastigote form of Trypanosoma brucei rhodesiense STIB 900. Type of data set: toxicity, cell-based. As to conditions: read-out: Selectivity Index.
Data set [4] deals with Plasmodium falciparum. In words: Potency index, ratio of chloroquine IC50 to compound IC50 for chloroquine/pyrimethamine-resistant erythrocytic form of Plasmodium falciparum K1. Type of data set: functional.
Data set [5] concerns Trypanosoma brucei rhodesiense. In words: Antiprotozoal activity against trypomastigote form of Trypanosoma brucei rhodesiense STIB 900 assessed as parasite growth inhibition. Type of data set: functional, organism-based.
Data set [6] relates to Plasmodium falciparum. The data set is described as follows: Antiprotozoal activity against chloroquine/pyrimethamine-resistant erythrocytic form of Plasmodium falciparum K1 assessed as parasite growth inhibition. The format is functional, organism-based.
For the next data set, the system named is L6. The data set is described as follows: Cytotoxicity against rat L6 cells. The format is cell-based. An outline of the steps:
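L6 rat skeletal myoblasts; cytotoxicity IC50 determined at the Swiss Tropical and Public Health Institute by an earlier standard protocol.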

Data set [7] concerns Trypanosoma cruzi. The data set is described as follows: Antiprotozoal activity against Trypanosoma cruzi assessed as parasite growth inhibition. Type of data set: functional, organism-based. An outline of the steps: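 T. cruzi intracellular amastigote stage, Tulahuen C4 strain; assayed at the Swiss Tropical and Public Health Institute by an earlier standard protocol.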

For data set [8], the system named is Leishmania donovani. The data set is described as follows: Antiprotozoal activity against Leishmania donovani assessed as parasite growth inhibition.
The subject of data set [9] is Leishmania tarentolae. In words: Antiprotozoal activity against Leishmania tarentolae assessed as parasite growth inhibition. Type of data set: functional, organism-based. An outline of the steps: as §1
A short description of data set [10]: Selectivity index, ratio of IC50 for rat L6 cells to ratio of IC50 for axenic amastigote form of Leishmania donovani MHOM/ET/67/L82. Type of data set: toxicity, cell-based. Particulars: read-out: Selectivity Index.
Data set [11] deals with Leishmania donovani. The data set is described as follows: Antiprotozoal activity against axenic amastigote form of Leishmania donovani MHOM/ET/67/L82 assessed as parasite growth inhibition. Type of data set: functional, organism-based.
Data set [12] deals with Trypanosoma cruzi. The data set is described as follows: Antiprotozoal activity against intracellular amastigote form of Trypanosoma cruzi Tulahuen C4 assessed as parasite growth inhibition. The format is functional, organism-based.

The IC50 is the point on the concentration scale where inhibition reaches its midpoint. `CC(NCc1ccccc1)c1cc2c(cc1O)OC(C)(C)C=C2` (centres undefined): the selectivity ratio in [1] was determined as 6760; in data set [3] it was 17.7. Further, the IC50 in the data set with Leishmania tarentolae [2] came out at 12.4 µM; in [5], 6.18 µM; in the data set on Plasmodium falciparum [6], 0.02 µM; in the data set on L6 it was 109 µM. The “Ratio IC50” value with Plasmodium falciparum [4] was 10.

As for `O=C(Cn1ccnc1[N+](=O)[O-])NCc1ccccc1` [BENZNIDAZOLE], in the data set with Trypanosoma cruzi [7], the IC50 came to 1.57 µM.

As to `CCCCCCCCCCCCCCCCOP(=O)([O-])OCC[N+](C)(C)C` [MILTEFOSINE], the IC50 with Leishmania donovani [8] worked out at 0.361 µM.

As to `N=C(N)c1ccc(OCCCCCOc2ccc(C(=N)N)cc2)cc1` [PENTAMIDINE], the IC50 in the data set on Leishmania tarentolae [9] is 0.03 µM.

For `COc1cc2c(cc1C(C)NCCCCc1ccccc1)CCC(C)(C)O2` (centres undefined), the selectivity ratio is 9.3 in data set [10], 3.94 in data set [1] and 2.87 in data set [3]. Besides, the IC50 in the data set with Leishmania tarentolae [2] worked out at 90.6 µM; in the data set on Leishmania donovani [11], 0.57 µM; in [5], 1.84 µM; in the data set on Trypanosoma cruzi [12], 5.03 µM; with Plasmodium falciparum [6] it was 1.34 µM; with L6, 5.28 µM.

As for `CC(NCCCc1ccccc1)c1cc2c(cc1O)OC(C)(C)C=C2` (centres undefined), the selectivity ratio worked out at 1820 in data set [1] and 5.08 in data set [3]. In addition, the IC50 in the data set on Leishmania tarentolae [2] worked out at 6.2 µM; in [5] it was 5.31 µM; with Plasmodium falciparum [6] it was 0.01 µM; in the data set on L6 it was 27 µM. Besides, in the data set on Plasmodium falciparum [4], the “Ratio IC50” value was determined as 25.

With `COc1cc2c(cc1C(C)NCCCc1ccccc1)C=CC(C)(C)O2` (centres undefined), the selectivity ratio in data set [10] is 0.01; in data set [1] it was 1.27; in data set [3], 1.05. The IC50 is 0.22 µM with Leishmania tarentolae [2]; 101 µM in the data set on Leishmania donovani [11]; 1.03 µM in data set [5]; 13.6 µM in the data set with Trypanosoma cruzi [12]; 0.85 µM in the data set on Plasmodium falciparum [6]; 1.08 µM in the data set with L6.

`C/C=C(/C)C(=O)OC(C)c1cc2c(cc1OC)OC(C)(C)C=C2` (centres undefined): the selectivity ratio in [10] was 3; in data set [1], 7.35; in data set [3], 0.89. The IC50 in the data set with Leishmania tarentolae [2] amounted to 21.3 µM; in the data set on Leishmania donovani [11], 46.2 µM; in data set [5] it was 157 µM; with Trypanosoma cruzi [12] it was 61.4 µM; in the data set on Plasmodium falciparum [6] it was 18.9 µM; with L6 it was 139 µM.

Values taken from ChEMBL document CHEMBL2434884, “Natural product derived antiprotozoal agents: synthesis, biological evaluation, and structure-activity relationships of novel chromene and chromane derivatives” (J Med Chem, 2013).
